Source: ChEMBL document CHEMBL5058577, “EUbOPEN Chemogenomics Library 2 (Multiplex)” (2022)

System: Fibroblast
Assay: Multiplex assay against human fibroblast
Format: toxicity, cell-based
Outline: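 Per cents of healthy-nucleus cells form the tubulin, mitochondrial-mass and membrane-permeability phenotype values. Live cells were stained at seeding with Hoechst33342, BioTracker Green Microtubule Cytoskeleton Dye, MitoTracker Red and Annexin V Alexa Fluor 680. After compound addition they were imaged on a CQ1 microscope at 37°C and 5% CO2, and CellPathfinder machine-learning gating split them into Hoechst high-intensity objects or normal cells, normal cells into healthy, pyknosed or fragmented nuclei, and pyknosed cells into mitotic or apoptotic.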

[1] = 12 h, 1 µM, compound concentration 1 uM, replicate 1
[2] = 12 h, 1 µM, compound concentration 1 uM, replicate 2
[3] = 12 h, 10 µM, compound concentration 10 uM, replicate 1
[4] = 12 h, 10 µM, compound concentration 10 uM, replicate 2
[5] = 24 h, 1 µM, compound concentration 1 uM, replicate 1
[6] = 24 h, 1 µM, compound concentration 1 uM, replicate 2
[7] = 24 h, 10 µM, compound concentration 10 uM, replicate 1
[8] = 24 h, 10 µM, compound concentration 10 uM, replicate 2
[9] = 48 h, 1 µM, compound concentration 1 uM, replicate 1
[10] = 48 h, 1 µM, compound concentration 1 uM, replicate 2
[11] = 48 h, 10 µM, compound concentration 10 uM, replicate 1
[12] = 48 h, 10 µM, compound concentration 10 uM, replicate 2

## O=C(CCCc1ccccc1)Nc1nc2ccccc2c(=O)s1
[1]
  Population Apoptotic (%): 58%
  Population Fragmented Nuclei (%): 9%
  Population Healthy Nuclei (%): 66%
  Population Hoechst High Intensity Objects (%): 2%
  Population Membrane Permeable-Phenotype (%): 0%
  Population Mitochondria Different-Phenotype (%): 4%
  Population Mitotic Cells (%): 41%
  Population Normal (%): 97%
  Population Pyknosed Nuclei (%): 23%
  Population Tubulin-Different-Phenotype (%): 34%
  Total Cell Count: 127
[2]
  Population Apoptotic (%): 34%
  Population Fragmented Nuclei (%): 19%
  Population Healthy Nuclei (%): 49%
  Population Hoechst High Intensity Objects (%): 3%
  Population Membrane Permeable-Phenotype (%): 9%
  Population Mitochondria Different-Phenotype (%): 7%
  Population Mitotic Cells (%): 65%
  Population Normal (%): 96%
  Population Pyknosed Nuclei (%): 31%
  Population Tubulin-Different-Phenotype (%): 35%
  Total Cell Count: 135
[3]
  Population Apoptotic (%): 51%
  Population Fragmented Nuclei (%): 21%
  Population Healthy Nuclei (%): 58%
  Population Hoechst High Intensity Objects (%): 2%
  Population Membrane Permeable-Phenotype (%): 1%
  Population Mitochondria Different-Phenotype (%): 4%
  Population Mitotic Cells (%): 48%
  Population Normal (%): 97%
  Population Pyknosed Nuclei (%): 20%
  Population Tubulin-Different-Phenotype (%): 28%
  Total Cell Count: 147
[4]
  Population Apoptotic (%): 31%
  Population Fragmented Nuclei (%): 26%
  Population Healthy Nuclei (%): 38%
  Population Hoechst High Intensity Objects (%): 12%
  Population Membrane Permeable-Phenotype (%): 13%
  Population Mitochondria Different-Phenotype (%): 17%
  Population Mitotic Cells (%): 68%
  Population Normal (%): 87%
  Population Pyknosed Nuclei (%): 35%
  Population Tubulin-Different-Phenotype (%): 48%
  Total Cell Count: 133
[5]
  Population Apoptotic (%): 50%
  Population Fragmented Nuclei (%): 13%
  Population Healthy Nuclei (%): 68%
  Population Hoechst High Intensity Objects (%): 2%
  Population Membrane Permeable-Phenotype (%): 0%
  Population Mitochondria Different-Phenotype (%): 5%
  Population Mitotic Cells (%): 50%
  Population Normal (%): 97%
  Population Pyknosed Nuclei (%): 18%
  Population Tubulin-Different-Phenotype (%): 20%
  Total Cell Count: 147
[6]
  Population Apoptotic (%): 42%
  Population Fragmented Nuclei (%): 21%
  Population Healthy Nuclei (%): 51%
  Population Hoechst High Intensity Objects (%): 5%
  Population Membrane Permeable-Phenotype (%): 4%
  Population Mitochondria Different-Phenotype (%): 4%
  Population Mitotic Cells (%): 57%
  Population Normal (%): 94%
  Population Pyknosed Nuclei (%): 26%
  Population Tubulin-Different-Phenotype (%): 35%
  Total Cell Count: 131
[7]
  Population Apoptotic (%): 46%
  Population Fragmented Nuclei (%): 19%
  Population Healthy Nuclei (%): 60%
  Population Hoechst High Intensity Objects (%): 5%
  Population Membrane Permeable-Phenotype (%): 0%
  Population Mitochondria Different-Phenotype (%): 3%
  Population Mitotic Cells (%): 53%
  Population Normal (%): 94%
  Population Pyknosed Nuclei (%): 20%
  Population Tubulin-Different-Phenotype (%): 15%
  Total Cell Count: 135
[8]
  Population Apoptotic (%): 53%
  Population Fragmented Nuclei (%): 34%
  Population Healthy Nuclei (%): 39%
  Population Membrane Permeable-Phenotype (%): 18%
  Population Mitochondria Different-Phenotype (%): 14%
  Population Mitotic Cells (%): 46%
  Population Pyknosed Nuclei (%): 25%
  Population Tubulin-Different-Phenotype (%): 62%
  Total Cell Count: 134
[9]
  Population Apoptotic (%): 59%
  Population Fragmented Nuclei (%): 13%
  Population Healthy Nuclei (%): 66%
  Population Hoechst High Intensity Objects (%): 5%
  Population Membrane Permeable-Phenotype (%): 1%
  Population Mitochondria Different-Phenotype (%): 1%
  Population Mitotic Cells (%): 40%
  Population Normal (%): 94%
  Population Pyknosed Nuclei (%): 19%
  Population Tubulin-Different-Phenotype (%): 32%
  Total Cell Count: 146
[10]
  Population Apoptotic (%): 42%
  Population Fragmented Nuclei (%): 26%
  Population Healthy Nuclei (%): 58%
  Population Hoechst High Intensity Objects (%): 2%
  Population Membrane Permeable-Phenotype (%): 4%
  Population Mitochondria Different-Phenotype (%): 6%
  Population Mitotic Cells (%): 57%
  Population Normal (%): 97%
  Population Pyknosed Nuclei (%): 15%
  Population Tubulin-Different-Phenotype (%): 50%
  Total Cell Count: 127
[11]
  Population Apoptotic (%): 58%
  Population Fragmented Nuclei (%): 19%
  Population Healthy Nuclei (%): 58%
  Population Hoechst High Intensity Objects (%): 2%
  Population Membrane Permeable-Phenotype (%): 1%
  Population Mitochondria Different-Phenotype (%): 2%
  Population Mitotic Cells (%): 41%
  Population Normal (%): 97%
  Population Pyknosed Nuclei (%): 22%
  Population Tubulin-Different-Phenotype (%): 26%
  Total Cell Count: 143
[12]
  Population Apoptotic (%): 77%
  Population Fragmented Nuclei (%): 40%
  Population Healthy Nuclei (%): 43%
  Population Hoechst High Intensity Objects (%): 5%
  Population Membrane Permeable-Phenotype (%): 10%
  Population Mitochondria Different-Phenotype (%): 14%
  Population Mitotic Cells (%): 22%
  Population Normal (%): 94%
  Population Pyknosed Nuclei (%): 16%
  Population Tubulin-Different-Phenotype (%): 73%
  Total Cell Count: 119
